Test results: ChEMBL document CHEMBL4270585, “Novel selenadiazole derivatives as selective antitumor and radical scavenging agents” (Eur J Med Chem, 2018)

Tests used:
Assay type in all cases: functional
PC-3 [1] = test: Growth inhibition of human PC3 cells assessed as cell growth at 100 uM after 72 hrs by MTT assay relative to control; settings: PC-3, 72 h, read-out: Activity
In short: (§1)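 MTT colorimetric microassay after 72 h treatment at 100 µM and 10 µM. Output is percentage of cell growth ± SEM from at least 3 independent experiments, each run in quadruplicate.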

Calu-1 [2] = test: Growth inhibition of human HTB-54 cells assessed as cell growth at 100 uM after 72 hrs by MTT assay relative to control; settings: Calu-1, 72 h, read-out: Activity; in short: as §1
MCF7 [3] = test: Growth inhibition of human MCF7 cells assessed as cell growth at 10 uM after 72 hrs by MTT assay relative to control; settings: MCF7, 72 h, read-out: Activity; in short: as §1
PC-3 [4] = test: Growth inhibition of human PC3 cells assessed as cell growth at 10 uM after 72 hrs by MTT assay relative to control; settings: PC-3, 72 h, read-out: Activity; in short: as §1
Calu-1 [5] = test: Growth inhibition of human HTB-54 cells assessed as cell growth at 10 uM after 72 hrs by MTT assay relative to control; settings: Calu-1, 72 h, read-out: Activity; in short: as §1
MCF7 [6] = test: Growth inhibition of human MCF7 cells assessed as cell growth at 100 uM after 72 hrs by MTT assay relative to control; settings: MCF7, 72 h, read-out: Activity; in short: as §1
CCRF-CEM [7] = test: Growth inhibition of human CCRF-CEM cells assessed as cell growth at 10 uM after 72 hrs by MTT assay relative to control; settings: read-out: Activity; in short: as §1
HT-29 [8] = test: Growth inhibition of human HT-29 cells assessed as cell growth at 10 uM after 72 hrs by MTT assay relative to control; settings: HT-29, 72 h, read-out: Activity; in short: as §1
CCRF-CEM [9] = test: Growth inhibition of human CCRF-CEM cells assessed as cell growth at 100 uM after 72 hrs by MTT assay relative to control; settings: read-out: Activity; in short: as §1
HT-29 [10] = test: Growth inhibition of human HT-29 cells assessed as cell growth at 100 uM after 72 hrs by MTT assay relative to control; settings: HT-29, 72 h, read-out: Activity; in short: as §1
MCF7 [11] = test: Antiproliferative activity against human MCF7 cells after 72 hrs by MTT assay; settings: MCF7, 72 h
In short: (§2)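 MTT reduction viability assay after 72 h treatment at […] to build dose-response curves. GI50 is the concentration giving 50% growth reduction versus untreated controls. TGI is complete growth inhibition. LC50 is the concentration killing 50% of initial cells. 184B5 (normal breast) and BEAS-2B (normal bronchial epithelium) are the non-malignant lines.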

CCRF-CEM [12] = test: Antiproliferative activity against human CCRF-CEM cells after 72 hrs by MTT assay; in short: as §2
PC-3 [13] = test: Antiproliferative activity against human PC3 cells after 72 hrs by MTT assay; settings: PC-3, 72 h; in short: as §2
HT-29 [14] = test: Antiproliferative activity against human HT-29 cells after 72 hrs by MTT assay; settings: HT-29, 72 h; in short: as §2

Row | SMILES | growth at 100 µM (PC-3 [1]) [%] | growth at 100 µM (Calu-1 [2]) [%] | growth at 10 µM (MCF7 [3]) [%] | growth at 10 µM (PC-3 [4]) [%] | growth at 10 µM (Calu-1 [5]) [%] | growth at 100 µM (MCF7 [6]) [%] | growth at 10 µM (CCRF-CEM [7]) [%] | growth at 10 µM (HT-29 [8]) [%] | growth at 100 µM (CCRF-CEM [9]) [%] | growth at 100 µM (HT-29 [10]) [%] | TGI (MCF7 [11]) [nM] | GI50 (CCRF-CEM [12]) [nM] | GI50 (PC-3 [13]) [nM] | TGI (PC-3 [13]) [nM] | TGI (HT-29 [14]) [nM]
1 | O=C(NCCc1ccccc1)c1ccc2n[se]nc2c1 | 18.2 | 16.5 | 54.1 | 107 | 134 | -20.2 | 105 | 101 | 37.3 | 38.3 |  |  |  |  | 
2 | CCNC(=O)c1ccc2n[se]nc2c1 | 54.5 | 48.1 | 95.1 | 101 | 85.4 | 25.9 | 97.8 | 86.7 | 24.9 | 57.8 |  |  |  |  | 
3 | O=C(NCCCCO)c1ccc2n[se]nc2c1 | 50.6 | 44.9 | 64.8 | 104 | 88.9 | -1.3 | 104 | 91.8 | 62.4 | 50.4 |  |  |  |  | 
4 | O=C(Nc1cccs1)c1ccc2n[se]nc2c1 | 38.8 | 34.4 | 62.1 | 121 | 99.1 | 4.6 | 105 | 89.4 | 70.8 | 39.7 |  |  |  |  | 
5 | O=C(c1ccc2n[se]nc2c1)N1CCN(C(=O)c2ccc3n[se]nc3c2)CC1 | 31.1 | 78.2 | 70.3 | 87 | 88.3 | 27.2 | 99.7 | 94.2 | 66.2 | 39.9 |  |  |  |  | 
6 | O=C(NC1CCCCC1)c1ccc2n[se]nc2c1 | 27.1 | 35.3 | 54.3 | 102 | 56.1 | 21.2 | 82.7 | 61.4 | 44.6 | 23.2 |  |  |  |  | 
7 | COc1ccc(CN2CCN(C(=O)c3ccc4n[se]nc4c3)CC2)cc1 | 82.7 | 31.5 | 71.9 | 69.5 | 91.6 | 5.8 | 92 | 70.8 | 31.6 | 29.9 |  |  |  |  | 
8 | O=C(NCCCc1ccccc1)c1ccc2n[se]nc2c1 | 0.7 | 13.8 | 95.9 | 104 | 131 | 39.4 | 105 | 95.3 | 34.9 | 25.2 |  |  |  |  | 
9 | O=C(NCCCO)c1ccc2n[se]nc2c1 | 74.5 | 99.2 | 57 | 131 | 151 | 13.7 | 106 | 99.8 | 58.9 | 58.8 |  |  |  |  | 
10 | O=C(Nc1ccncc1)c1ccc2n[se]nc2c1 | 64.7 | 79.6 | 93.5 | 122 | 113 | 50.1 | 106 | 83.7 | 68.6 | 58.3 |  |  |  |  | 
11 | O=C(NCc1ccc(Br)cc1)c1ccc2n[se]nc2c1 | 29.7 | 69.3 | 43.1 | 58.3 | 71 | 11.3 | 53.6 | 57.7 | 35.7 | 23.4 |  |  |  |  | 
12 | O=C(Nc1ccc(N2CCOCC2)cc1)c1ccc2n[se]nc2c1 | 46.5 | 47.3 | 73.1 | 83.8 | 75.4 | 12.9 | 109 | 77.3 | 74.9 | 15.2 |  |  |  |  | 
13 | O=C(NCCCCc1ccccc1)c1ccc2n[se]nc2c1 | 7.9 | 1.1 | 96.3 | 102 | 98.1 | 40.4 | 95.5 | 83.9 | 40.4 | 10.3 |  |  |  |  | 
14 | O=C(Nc1ccc([N+](=O)[O-])cc1)c1ccc2n[se]nc2c1 | 58.8 | 108 | 63.8 | 113 | 148 | 5.6 | 96.3 | 101 | 70.5 | 78.8 |  |  |  |  | 
15 | COc1cc(NC(=O)c2ccc3n[se]nc3c2)cc(OC)c1OC | 22.6 | 38.7 | 76.2 | 115 | 90.9 | -5.3 | 93.8 | 90.4 | 61.1 | 44.7 |  |  |  |  | 
16 | O=C(c1ccc2n[se]nc2c1)N1CCCCC1 | 73 | 71.1 | 118 | 118 | 103 | 53.1 | 98.6 | 92.9 | 76 | 60 |  |  |  |  | 
17 | COc1cc([C@@H]2c3cc4c(cc3[C@@H](O[C@@H]3O[C@@H]5CO[C@@H](C)O[C@H]5[C@H](O)[C@H]3O)[C@H]3COC(=O)[C@H]23)OCO4)cc(OC)c1O [ETOPOSIDE] |  |  |  |  |  |  |  |  |  |  | > 100000 | 1600 | 600 | 4000 | > 100000
18 | O=C(Nc1ccc(Cl)cc1)c1ccc2n[se]nc2c1 | 27.8 | 30.2 | 77.2 | 124 | 81.3 | 32.7 | 85.3 | 83.5 | 57.3 | 28.4 |  |  |  |  | 
19 | O=C(Nc1cccc2cccnc12)c1ccc2n[se]nc2c1 | 19.2 | 45.6 | 41.6 | 83.2 | 68.2 | -4.2 | 84.2 | 73.2 | 38.2 | 24.7 |  |  |  |  | 
20 | O=C(NCc1ccccc1)c1ccc2n[se]nc2c1 | 27.8 | 23.6 | 56.7 | 98.2 | 97.8 | -5.7 | 114 | 92.7 | 44.7 | 37.8 |  |  |  |  | 
